Measurements published in ChEMBL document CHEMBL1687761.

Legend:
[1] = tested on: Escherichia coli; assay: Ratio of Kcat to Km for Escherichia coli XL1-Blue wild-type IMP-1 beta-lactamase by spectrophotometer
[2] = tested on: Escherichia coli; assay: Activity of Escherichia coli XL1-Blue IMP-1 W64A mutant beta-lactamase by spectrophotometer
[3] = tested on: Escherichia coli; assay: Activity of Escherichia coli XL1-Blue wild-type IMP-1 beta-lactamase by spectrophotometer
[4] = tested on: Escherichia coli; assay: Activity of Escherichia coli XL1-Blue VIM-2 A64W mutant beta-lactamase by spectrophotometer
How it was run: (§1)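 Mutant enzyme expressed in E. coli BL21(DE3) in autoinducing ZYP-5052 medium. Purified by anion exchange at pH 7.2, then high-resolution anion exchange at pH 9.2, plus gel filtration in 50 mM HEPES-50 μM ZnSO4 pH 7.5 where needed. Identity confirmed by tryptic peptide mass fingerprint. Steady-state kinetics on β-lactam substrates were run under the conditions used for wild-type VIM-2.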

[5] = tested on: Escherichia coli; assay: Ratio of Kcat to Km for Escherichia coli XL1-Blue IMP-1 W64A mutant beta-lactamase by spectrophotometer
[6] = tested on: Escherichia coli; assay: Ratio of Kcat to Km for Escherichia coli XL1-Blue VIM-2 A64W mutant beta-lactamase by spectrophotometer; how it was run: as §1
[7] = tested on: CO[C@@]1(NC(=O)Cc2cccs2)C(=O)N2C(C(=O)O)=C(COC(N)=O)CS[C@@H]21; assay: (§2) Ratio of Kcat to Km for Escherichia coli XL1-Blue wild-type VIM-2 beta-lactamase by spectrophotometer
[8] = tested on: O=C(Cc1cccs1)N[C@@H]1C(=O)N2C(C(=O)O)=C(/C=C/c3ccc([N+](=O)[O-])cc3[N+](=O)[O-])CS[C@H]12; assay: as §2
[9] = tested on: C[C@@H](O)[C@H]1C(=O)N2C(C(=O)O)=C(SCCNC=N)C[C@H]12; assay: as §2
[10] = tested on: CO/N=C(\C(=O)N[C@@H]1C(=O)N2C(C(=O)[O-])=C(C[N+]3(C)CCCC3)CS[C@H]12)c1csc(N)n1; assay: as §2
[11] = tested on: CC(=O)OCC1=C(C(=O)O)N2C(=O)[C@@H](NC(=O)Cc3cccs3)[C@H]2SC1; assay: as §2
[12] = tested on: CO/N=C(\C(=O)N[C@@H]1C(=O)N2C(C(=O)O)=C(COC(C)=O)CS[C@H]12)c1csc(N)n1; assay: as §2
[13] = tested on: C[C@@H](O)[C@H]1C(=O)N2C(C(=O)O)=C(SCCNC=N)C[C@H]12; assay: (§3) Activity of Escherichia coli BL21(DE3) wild-type VIM-2 beta-lactamase by spectrophotometer
[14] = tested on: CO/N=C(\C(=O)N[C@@H]1C(=O)N2C(C(=O)[O-])=C(C[N+]3(C)CCCC3)CS[C@H]12)c1csc(N)n1; assay: as §3
[15] = tested on: CC(C)(O/N=C(\C(=O)N[C@@H]1C(=O)N2C(C(=O)[O-])=C(C[n+]3ccccc3)CS[C@H]12)c1csc(N)n1)C(=O)O; assay: as §3
[16] = tested on: C[C@@H](O)[C@H]1C(=O)N2C(C(=O)O)=C(S[C@@H]3CN[C@H](C(=O)N(C)C)C3)[C@H](C)[C@H]12; assay: as §3
[17] = tested on: CO/N=C(\C(=O)N[C@@H]1C(=O)N2C(C(=O)O)=C(COC(C)=O)CS[C@H]12)c1csc(N)n1; assay: as §3
[18] = tested on: C[C@@H](O)[C@H]1C(=O)N2C(C(=O)O)=C(SCCNC=N)C[C@H]12; assay: (§4) Activity of Escherichia coli XL1-Blue wild-type VIM-2 beta-lactamase by spectrophotometer
[19] = tested on: CO/N=C(\C(=O)N[C@@H]1C(=O)N2C(C(=O)[O-])=C(C[N+]3(C)CCCC3)CS[C@H]12)c1csc(N)n1; assay: as §4
[20] = tested on: CC(C)(O/N=C(\C(=O)N[C@@H]1C(=O)N2C(C(=O)[O-])=C(C[n+]3ccccc3)CS[C@H]12)c1csc(N)n1)C(=O)O; assay: as §4
[21] = tested on: C[C@@H](O)[C@H]1C(=O)N2C(C(=O)O)=C(S[C@@H]3CN[C@H](C(=O)N(C)C)C3)[C@H](C)[C@H]12; assay: as §4
[22] = tested on: CO/N=C(\C(=O)N[C@@H]1C(=O)N2C(C(=O)O)=C(COC(C)=O)CS[C@H]12)c1csc(N)n1; assay: as §4
[23] = tested on: C[C@@H](O)[C@H]1C(=O)N2C(C(=O)O)=C(SCCNC=N)C[C@H]12; assay: (§5) Ratio of Kcat to Km for Escherichia coli BL21(DE3) wild-type VIM-2 beta-lactamase by spectrophotometer
[24] = tested on: CO/N=C(\C(=O)N[C@@H]1C(=O)N2C(C(=O)[O-])=C(C[N+]3(C)CCCC3)CS[C@H]12)c1csc(N)n1; assay: as §5
[25] = tested on: CC(=O)OCC1=C(C(=O)O)N2C(=O)[C@@H](NC(=O)Cc3cccs3)[C@H]2SC1; assay: as §5
[26] = tested on: CO/N=C(\C(=O)N[C@@H]1C(=O)N2C(C(=O)O)=C(COC(C)=O)CS[C@H]12)c1csc(N)n1; assay: as §5

With CC(=O)OCC1=C(C(=O)O)N2C(=O)[C@@H](NC(=O)Cc3cccs3)[C@H]2SC1 the kcat/Km [1] was 6.4e+06 M⁻¹ s⁻¹, the Km [2] was greater than 500 µM and the kcat [2] was greater than 250 s⁻¹. The Km [3] was 5 µM, the kcat [3] was 32 s⁻¹ and the Km [4] was 6 µM. The kcat [4] was 135 s⁻¹, the kcat/Km [5] was 310000 M⁻¹ s⁻¹ and the kcat/Km [6] was 2.2e+07 M⁻¹ s⁻¹.

Compound CO[C@@]1(NC(=O)Cc2cccs2)C(=O)N2C(C(=O)O)=C(COC(N)=O)CS[C@@H]21 has a kcat/Km [1] of 3e+06 M⁻¹ s⁻¹, a Km [2] of 45 µM and a kcat [2] of 40 s⁻¹. It also gave a Km [3] of 3 µM, a kcat [3] of 9 s⁻¹ and a kcat/Km [5] of 900000 M⁻¹ s⁻¹.

CO/N=C(\C(=O)N[C@@H]1C(=O)N2C(C(=O)[O-])=C(C[N+]3(C)CCCC3)CS[C@H]12)c1csc(N)n1 showed a kcat/Km [1] of 660000 M⁻¹ s⁻¹, a Km [3] of 11 µM and a kcat [3] of 7 s⁻¹. The Km [4] was greater than 400 µM, the kcat [4] was greater than 50 s⁻¹ and the kcat/Km [6] was 120000 M⁻¹ s⁻¹.

For “Metallo-beta-lactamase (Escherichia coli) (from UniProt Q5U7L7)”, the kcat/Km [7] was 1.2e+06 M⁻¹ s⁻¹, the kcat/Km [8] was 4.3e+07 M⁻¹ s⁻¹ and the kcat/Km [9] was 3.8e+06 M⁻¹ s⁻¹. It also gave a kcat/Km [10] of 100000 M⁻¹ s⁻¹, a kcat/Km [11] of 1.2e+07 M⁻¹ s⁻¹ and a kcat/Km [12] of 5.8e+06 M⁻¹ s⁻¹. The Km [13] was 9 µM, the kcat [13] was 34 s⁻¹ and the Km [14] was greater than 400 µM. For the same compound, the kcat [14] was greater than 40 s⁻¹, the Km [15] was 72 µM and the Km [16] was 2 µM. For the same compound, the kcat [16] was 5 s⁻¹, the Km [17] was 12 µM and the kcat [17] was 70 s⁻¹. It also gave a Km [18] of 9 µM, a kcat [18] of 34 s⁻¹ and a Km [19] greater than 400 µM. For the same compound, the kcat [19] was greater than 40 s⁻¹, the Km [20] was 72 µM and the Km [21] was 2 µM. For the same compound, the kcat [21] was 5 s⁻¹, the Km [22] was 12 µM and the kcat [22] was 70 s⁻¹. It also gave a kcat/Km [23] of 3.8e+06 M⁻¹ s⁻¹, a kcat/Km [24] of 100000 M⁻¹ s⁻¹ and a kcat/Km [25] of 1.2e+07 M⁻¹ s⁻¹. It also gave a kcat/Km [26] of 5.8e+06 M⁻¹ s⁻¹.

CO/N=C(\C(=O)N[C@@H]1C(=O)N2C(C(=O)O)=C(COC(C)=O)CS[C@H]12)c1csc(N)n1 was tested, and the kcat/Km [1] was 4.8e+06 M⁻¹ s⁻¹, the Km [2] was 61 µM and the kcat [2] was 98 s⁻¹. The Km [3] was 2.8 µM, the kcat [3] was 13.4 s⁻¹ and the Km [4] was 7 µM. The kcat [4] was 26 s⁻¹, the kcat/Km [5] was 1.5e+06 M⁻¹ s⁻¹ and the kcat/Km [6] was 3.7e+06 M⁻¹ s⁻¹.

With C[C@@H](O)[C@H]1C(=O)N2C(C(=O)O)=C(S[C@@H]3CN[C@H](C(=O)N(C)C)C3)[C@H](C)[C@H]12 the kcat/Km [1] was 500000 M⁻¹ s⁻¹, the Km [3] was 10 µM and the kcat [3] was 5 s⁻¹. It also gave a Km [4] of 2 µM, a kcat [4] of 6 s⁻¹ and a kcat/Km [6] of 3e+06 M⁻¹ s⁻¹.
